# Measurements: ChEMBL document CHEMBL1138647, “Carbonic anhydrase inhibitors. Design of anticonvulsant sulfonamides incorporating indane moieties” (Bioorg Med Chem Lett, 2004)
# Test system: Mus musculus
# Experiment: Percent of mice (n=8) protected against seizures induced by a maximal electroshock (50mA,0.2s) after 30 mg/kg compound was injected intraperitoneally
# Type: functional
# Conditions: route intraperitoneal
# Method in brief: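 Mice, n = 8 per group, received 30mg/kg ip 3h before a maximal electroshock (50mA, 0.2s). The read-out was the percentage of animals protected against the induced seizures.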
row,Structure (SMILES),Protected mice
1,NS(=O)(=O)c1ccc2c(c1)CC(NC(=O)c1c(F)c(F)c(F)c(F)c1F)C2 (centres undefined),38%
2,CC(=O)NC1Cc2ccc(S(N)(=O)=O)cc2C1 (centres undefined),38%
3,COc1ccc(Cl)cc1C(=O)NC1Cc2ccc(S(N)(=O)=O)cc2C1.O (centres undefined),38%
4,NC1Cc2ccc(S(=O)(=O)O)cc2C1 (centres undefined),0%
5,NS(=O)(=O)c1ccc2c(c1)CC(NC(=O)c1c(F)c(F)cc(F)c1F)C2 (centres undefined),13%
6,CC(=O)NC1Cc2ccc(S(=O)(=O)O)cc2C1.O (centres undefined),0%
7,NS(=O)(=O)c1ccc2c(c1)CC(NC(=O)c1ccc(Cl)cc1)C2 (centres undefined),31%
8,Cl.NC1Cc2ccc(S(N)(=O)=O)cc2C1 (centres undefined),0%
9,CC(=O)/N=c1/sc(S(N)(=O)=O)nn1C [METHAZOLAMIDE],100%
